According to ChEMBL document CHEMBL4334504 (J Med Chem, 2019):
In brackets after ≈: the same amount, converted by molar mass.

Key:
[1] = test system: HRT-18 cell line; test: Cytotoxicity against human HRT18 cells at > 256 uM measured after 2 hrs by MTS assay; type: cell-based; conditions: hrt-18, 2 h
[2] = test system: Caco-2; test: Cytotoxicity against human Caco2 cells at > 256 uM measured after 2 hrs by MTS assay; type: cell-based; conditions: caco-2, 2 h
[3] = test system: Clostridioides difficile; test: Antibacterial activity against Clostridium difficile VPI 10463 ATCC 43255 assessed as bacterial growth inhibition incubated for 48 hrs under anaerobic condition by CLSI protocol based assay; type: functional; conditions: ATCC 43255 VPI 10463, 48 h
Outline: (§1)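 Broth microdilution following CLSI guidance. Strains pre-grown anaerobically on BHIS agar (BHI plus yeast extract, vitamin K1, hemin) at 37 °C for 48 h. ~10^5 CFU/mL in BHIS broth added to serial compound dilutions. Incubated anaerobically at 37 °C for 48 h. MIC is the lowest concentration showing visible growth inhibition.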

[4] = test system: Bifidobacterium bifidum; test: Effect on growth of Bifidobacterium bifidum 212A ATCC 11863 measured after 48 hrs in anerobic conditions by CLSI method; type: organism-based; conditions: in vivo
[5] = test system: Clostridioides difficile; test: Antibacterial activity against Clostridium difficile 4118 ATCC BAA 1870 assessed as bacterial growth inhibition incubated for 48 hrs under anaerobic condition by CLSI protocol-based assay; type: functional; conditions: 4118 ATCC BAA 1870, 48 h; outline: as §1
[6] = test system: Escherichia coli; test: Effect on growth of Escherichia coli ATCC 25922 assessed as bacterial growth inhibition measured after 16 to 18 hrs by CLSI method; type: organism-based; conditions: in vivo
Outline: (§2)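 CLSI microdilution. Colonies from TSA (16-20 h, 37 °C) suspended in PBS to 0.5 McFarland, then diluted in TSB to ~10^5 CFU/mL. Incubated with serial compound dilutions for 16-20 h at 37 °C. MIC is the lowest concentration inhibiting growth.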

[7] = test system: Enterobacter cloacae; test: Effect on growth of Enterobacter cloacae ATCC BAA 1143 assessed as bacterial growth inhibition measured after 16 to 18 hrs grown in tryptic soy medium by CLSI method; type: organism-based; conditions: in vivo; outline: as §2
[8] = test system: Vero; test: Cytotoxicity against African green monkey Vero cells at > 256 uM measured after 2 hrs by MTS assay; type: cell-based; conditions: chlorocebus sabaeus
[9] = test system: Lacticaseibacillus paracasei; test: Effect on growth of Lactobacillus casei ATCC 334 measured after 48 hrs in 5% CO2 by CLSI method
[10] = Effect on growth of Lactobacillus gasseri EX336960VC03 HM 400 measured after 48 hrs in 5% CO2 by CLSI method; conditions: lactobacillus gasseri ex336960vc03, 48 h
[11] = Effect on growth of Lactobacillus crispatus JV-V01 HM 103 measured after 48 hrs in 5% CO2 by CLSI method; conditions: lactobacillus crispatus jv-v01, 48 h
[12] = Stability of compound in simulated gastric fluid assessed as parent compound remaining at pH 1.6 measured after 8 hrs by HPLC analysis; type: ADME; conditions: read-out: Stability
Outline: (§3)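 200 µL of a 50 µg/mL methanol stock mixed with 800 µL SGF (pH 1.6) or SIF (pH 6.0), stirred at 37 °C. Sampled at 4 and 8 h for isocratic HPLC (acetonitrile/water 50:50, 1.0 mL/min, 254 nm). Percent remaining calculated as AUC after incubation / AUC before incubation.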

[13] = Aqueous solubility of compound in PBS buffer at 1 to 100 ug/ml at pH 7.3 to 7.5 measured after 24 hrs by HPLC analysis; type: physicochemical
Outline: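 3 mg compound in 3 mL PBS (pH 7.3-7.5) shaken 24 h at 25 °C, then centrifuged. Supernatant mixed 1:1 with acetonitrile and analysed by HPLC (C18, 1 mL/min). Solubility calculated from a standard curve (1 mg/mL methanol stock) and the dilution factor.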

[14] = Stability of compound in simulated intestinal fluid assessed as parent compound remaining at pH 6 measured after 4 hrs by HPLC analysis; type: ADME; conditions: read-out: Stability; outline: as §3
[15] = Stability of compound in simulated intestinal fluid assessed as parent compound remaining at pH 6 measured after 8 hrs by HPLC analysis; type: ADME; conditions: read-out: Stability; outline: as §3
[16] = Stability of compound in simulated gastric fluid assessed as parent compound remaining at pH 1.6 measured after 4 hrs by HPLC analysis; type: ADME; conditions: read-out: Stability; outline: as §3
[17] = Cytotoxicity against human Caco2 cells measured after 2 hrs by MTS assay; type: cell-based; conditions: Caco-2 cells
[18] = Cytotoxicity against human HRT18 cells measured after 2 hrs by MTS assay; type: cell-based; conditions: HRT-18 cells
[19] = Cytotoxicity against African green monkey Vero cells measured after 2 hrs by MTS assay; type: cell-based; conditions: chlorocebus sabaeus
[20] = test system: Clostridioides difficile; test: Ratio of MBC99.9 to MIC for Clostridium difficile 4118 ATCC BAA 1870; type: functional
[21] = test system: Clostridioides difficile; test: Bactericidal activity against Clostridium difficile 4118 ATCC BAA 1870 incubated for 48 hrs followed by re-plating on BHIS agar plates and measured after 24 hrs; type: functional; conditions: read-out: MBC99.9
[22] = test system: Clostridioides difficile; test: Bactericidal activity against Clostridium difficile 4118 ATCC BAA 1870 assessed as reduction in bacterial colony forming units at 8 fold MIC preincubated followed by re-plating on BHIS agar plate and measured after 6 hrs under anaerobic condition by time-kill assay relative to control; type: functional; set-up: scale not given: the % may be the effect or the level left

Row | SMILES | Activity [1] | Activity [2] | MIC [3] [µM] | MIC [4] [µM] | MIC [5] [µM] | MIC [6] [µM] | MIC [7] [µM] | Activity [8] | MIC [9] [µM] | MIC [10] [µM] | MIC [11] [µM] | remaining at 8 h [12] [%] | solubility at 24 h [13] [µg/mL] | remaining at 4 h [14] [%] | remaining at 8 h [15] [%] | remaining at 4 h [16] [%] | further results
1 | Cc1nc2c([N+](=O)[O-])csc2c(=O)n1Cc1ccccc1 | Non-Toxic | Non-Toxic | 56 (≈ 16.9 µg/mL) | > 425 | 7 (≈ 2.11 µg/mL) | > 850 | > 850 | Non-Toxic | > 425 | > 425 | > 425 |  |  |  |  |  | 
2 | O=c1[nH]c(/C=C/c2ccc(Cl)cc2)nc2c([N+](=O)[O-])csc12 | Non-Toxic | Non-Toxic | 6 (≈ 2 µg/mL) | > 767 | 6 (≈ 2 µg/mL) | > 767 | > 767 | Non-Toxic | > 767 | > 767 | > 767 |  |  |  |  |  | 
3 | Cc1nc2c([N+](=O)[O-])csc2c(=O)n1Cc1ccc([N+](=O)[O-])cc1 | Non-Toxic | Non-Toxic | 12 (≈ 4.16 µg/mL) | > 739 | 6 (≈ 2.08 µg/mL) | > 739 | > 739 | Non-Toxic | > 739 | > 739 | > 739 | > 95 | 12.7 (≈ 36.8 µM) | > 95 | 90 | > 95 | 
4 | Cc1nc2c([N+](=O)[O-])scc2c(=O)[nH]1 |  |  | 38 (≈ 8.03 µg/mL) | > 700 | 38 (≈ 8.03 µg/mL) | > 700 | > 700 |  | > 700 | > 700 | > 700 |  |  |  |  |  | 
5 | Cc1nc(N2CCOCC2)c2scc([N+](=O)[O-])c2n1 | Non-Toxic | Non-Toxic | 14 (≈ 3.92 µg/mL) | > 913 | 14 (≈ 3.92 µg/mL) | > 913 | > 913 | Non-Toxic | > 913 | > 913 | > 913 | < 10 | 18.7 (≈ 66.7 µM) | 79 | 80 | < 10 | 
6 | O=c1[nH]c(/C=C/c2ccccc2F)nc2c([N+](=O)[O-])csc12 | Non-Toxic | Non-Toxic | 12 (≈ 3.81 µg/mL) | > 807 | 6 (≈ 1.9 µg/mL) | > 807 | > 807 | Non-Toxic | > 807 | > 807 | > 807 |  |  |  |  |  | 
7 | Cc1nc2c([N+](=O)[O-])csc2c(=O)n1CCCc1ccccc1 | Non-Toxic | Non-Toxic | 12 (≈ 3.95 µg/mL) | > 777 | 12 (≈ 3.95 µg/mL) | > 777 | > 777 | Non-Toxic | > 777 | > 777 | > 777 | < 10 | 10.8 (≈ 32.7 µM) | < 10 | < 10 | 45 | 
8 | Cc1nc2c([N+](=O)[O-])csc2c(=O)[nH]1 | Non-Toxic | Non-Toxic | 38 (≈ 8.03 µg/mL) | > 1212 | 19 (≈ 4.01 µg/mL) | > 1212 | > 1212 | Non-Toxic | > 1212 | > 1212 | > 1212 | 90 | > 500 | 91 | 76 | 90 | CC50 at 2 h [17]: > 606 µM; CC50 at 2 h [18]: > 606 µM; CC50 at 2 h [19]: > 606 µM
9 | Cc1nc2c([N+](=O)[O-])coc2c(=O)[nH]1 |  |  | 41 (≈ 8 µg/mL) | > 700 | 41 (≈ 8 µg/mL) | > 700 | > 700 |  | > 700 | > 700 | > 700 |  |  |  |  |  | 
10 | O=c1[nH]c(/C=C/c2ccc(F)cc2)nc2c([N+](=O)[O-])csc12 | Non-Toxic | Non-Toxic | 6 (≈ 1.9 µg/mL) | > 807 | 3 (≈ 0.952 µg/mL) | > 807 | > 807 | Non-Toxic | > 807 | > 807 | > 807 | 48 | 14.8 (≈ 46.6 µM) | 60 | 51 | 50 | Ratio [20]: 2; MBC [21]: 6 µM (≈ 1.9 µg/mL); Activity [22]: 100%
